Data from ChEMBL document CHEMBL1145781, “Synthesis and structure-activity relationships of 5-amino-6-fluoro-1-[(1R,2S)-2-fluorocyclopropan-1-yl]-8-methylquinolonecarboxylic acid antibacterials having fluorinated 7-[(3R)-3-(1-aminocyclopropan-1-yl)pyrrolidin-1-yl] substituents” (J Med Chem, 2003).
Converted amounts (≈) assume the structure as drawn.

Key:
[1] = Half life in liver was determined after intravenous administration to rats (n=4) at dose of 20 mg/kg; format: ADME, organism-based; design: dose 20 mg/kg, route intravenous; conditions: rat
[2] = Total concentration in lung was determined after 6 hr of intravenous administration to rats (n=4) at dose of 20 mg/kg; format: ADME, organism-based; design: time < 6 hr, dose 20 mg/kg, route intravenous; conditions: rat
[3] = Total concentration in serum was determined after 6 hr of intravenous administration to rats (n=4) at dose of 20 mg/kg; format: ADME, organism-based; design: time < 6 hr, dose 20 mg/kg, route intravenous; conditions: rat
[4] = Solubility was determined in water; format: physicochemical
Enterococcus sp. [5] = assay: Antibacterial activity was determined against clinically isolated vancomycin-B resistant enterococci (VRE) strains (10 strains); format: functional
[6] = Half life in kidney was determined after intravenous administration to rats (n=4) at dose of 20 mg/kg; format: ADME, organism-based; design: dose 20 mg/kg, route intravenous; conditions: rat
Staphylococcus aureus [7] = assay: Antibacterial activity was determined against Staphylococcus aureus FDA 209-P strain after incubation at 37 degrees C for 18 h; format: functional
[8] = Liver concentration was determined after 5 min. of intravenous administration to rats (n=4) at dose of 20 mg/kg; format: ADME, organism-based; design: dose 20 mg/kg, route intravenous; conditions: rat
[9] = Total concentration in liver was determined after 6 hr of intravenous administration to rats (n=4) at dose of 20 mg/kg; format: ADME, organism-based; design: time < 6 hr, dose 20 mg/kg, route intravenous; conditions: rat
[10] = Half life in serum was determined after intravenous administration to rats (n=4) at dose of 20 mg/kg; format: ADME, organism-based; design: dose 20 mg/kg, route intravenous; conditions: rat
Escherichia coli = assay: Antibacterial activity was determined against Escherichia coli NIHJ strain after incubation at 37 degrees C for 18 h; format: functional
Enterococcus faecalis = assay: Antibacterial activity was determined against Enterococcus faecalis ATCC 19433 strain after incubation at 37 degrees C for 18 h; format: functional; conditions: ATCC 19433, 18 h
Rattus norvegicus = assay: Ratio of total concentration in serum to that of serum after 6 hr of intravenous administration to rats (n=4) at dose of 20 mg/kg; format: ADME, organism-based; design: dose 20 mg/kg, route intravenous; conditions: in vivo
[11] = Total concentration in kidney was determined after 6 hr of intravenous administration to rats (n=4) at dose of 20 mg/kg; format: ADME, organism-based; design: time < 6 hr, dose 20 mg/kg, route intravenous; conditions: rat
Streptococcus mitis = assay: Antibacterial activity was determined against Streptococcus mitis IID685 strain after incubation at 37 degrees C for 18 h; format: functional
[12] = Ratio of total concentration in lung to that of serum after 6 hr of intravenous administration to rats (n=4) at dose of 20 mg/kg; format: ADME, organism-based; design: dose 20 mg/kg, route intravenous; conditions: rat
[13] = tested on: Staphylococcus epidermidis; assay: Antibacterial activity was determined against Staphylococcus epidermis 56500 strain after incubation at 37 degrees C for 18 h; format: functional
[14] = Ratio of total concentration in liver to that of serum after 6 hr of intravenous administration to rats (n=4) at dose of 20 mg/kg; format: ADME, organism-based; design: dose 20 mg/kg, route intravenous; conditions: rat
Streptococcus pyogenes = assay: Antibacterial activity was determined against Streptococcus pyogenes G-36 strain after incubation at 37 degrees C for 18 h; format: functional
Enterococcus sp. [15] = assay: Antibacterial activity was determined against clinically isolated vancomycin-A resistant enterococci (VRE) strains (33 strains); format: functional
[16] = Kidney concentration was determined after 5 min. of intravenous administration to rats (n=4) at dose of 20 mg/kg; format: ADME, organism-based; design: dose 20 mg/kg, route intravenous; conditions: rat
Pseudomonas aeruginosa = assay: Antibacterial activity was determined against Pseudomonas aeruginosa PAO1 strain after incubation at 37 degrees C for 18 h; format: functional
[17] = Lung concentration was determined after 5 min. of intravenous administration to rats (n=4) at dose of 20 mg/kg; format: ADME, organism-based; design: dose 20 mg/kg, route intravenous; conditions: rat
Streptococcus pneumoniae [18] = assay: Antibacterial activity was determined against clinically isolated penicillin resistant Streptococcus pneumoniae (PRSP) strains (50 strains); format: functional
Staphylococcus aureus [19] = assay: Antibacterial activity was determined against clinically isolated Levofloxacin-methicillin resistant Staphylococcus aureus (LVFX-r MRSA) strains (74 strains); format: functional
Streptococcus pneumoniae [20] = assay: Antibacterial activity was determined against Streptococcus pneumoniae J-24 strain after incubation at 37 degrees C for 18 h; format: functional
Klebsiella pneumoniae = assay: Antibacterial activity was determined against Klebsiella pneumoniae type II strain after incubation at 37 degrees C for 18 h; format: functional
[21] = Toxicity was determined as presence of micronucleated reticulocytes (MNRET) in blood at 24 and 48 h after 150 mg/kg dose administered intravenously to 5-week old male mice; negative.; format: organism-based; design: dose 150 mg/kg, route intravenous; conditions: mouse, in vivo, iv
[22] = Ratio of total concentration in kidney to that of serum after 6 hr of intravenous administration to rats (n=4) at dose of 20 mg/kg; format: ADME, organism-based; design: dose 20 mg/kg, route intravenous; conditions: rat
[23] = Mortality was determined after 150 mg/kg dose administered intravenously to 5-week old male mice at a speed of 0.2 mL/min counted on day 7 for total 5 mice; format: ADME, organism-based; design: dose 150 mg/kg, route intravenous; conditions: mouse, in vivo, iv
In short: (§1)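 Male Slc:ddY mice, 5 weeks old. Compound dissolved in 0.1 N NaOH in saline at varied concentrations and given as a single IV injection at 0.2 mL/min, total volume 10 mL/kg body weight. Deaths counted on day 7 and reported as dead/tested.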

[24] = Serum concentration was determined after 5 min. of intravenous administration to rats (n=4) at dose of 20 mg/kg; format: ADME, organism-based; design: dose 20 mg/kg, route intravenous; conditions: rat
[25] = Half life in lung was determined after intravenous administration to rats (n=4) at dose of 20 mg/kg; format: ADME, organism-based; design: dose 20 mg/kg, route intravenous; conditions: rat
[26] = Mortality was determined after 100 mg/kg dose administered intravenously to 5-week old male mice at a speed of 0.2 mL/min counted on day 7 for total 2 mice; format: ADME, organism-based; design: dose 100 mg/kg, route intravenous; conditions: mouse, in vivo, iv; in short: as §1
[27] = Toxicity was determined as presence of micronucleated reticulocytes (MNRET) in blood at 24 and 48 hr after 50 mg/kg dose administered intravenously to 5-week old male mice.; conditions: mouse, in vivo, iv
[28] = Mortality was determined after 150 mg/kg dose administered intravenously to 5-week old male mice at a speed of 0.2 mL/min counted on day 7 for total 2 mice; format: ADME, organism-based; design: dose 150 mg/kg, route intravenous; conditions: mouse, in vivo, iv; in short: as §1
[29] = Mortality was determined after 50 mg/kg dose administered intravenously to 5-week old male mice at a speed of 0.2 mL/min counted on day 7 for total 5 mice; format: ADME, organism-based; design: dose 50 mg/kg, route intravenous; conditions: mouse, in vivo, iv; in short: as §1

Which results are given for `Cc1c(N2C[C@@H](F)[C@@H](C3(N)CC3)C2)c(F)c(N)c2c(=O)c(C(=O)O)cn([C@@H]3C[C@@H]3F)c12` [DQ-113]?
half-life [1]: 1.3 h; AUC at 6 h [2]: 37900 ng·h/mL; AUC at 6 h [3]: 9300 ng·h/mL; solubility [4]: 291 µg/mL (≈ 667 µM); MIC50 (Enterococcus sp. [5]): 0.25 µg/mL (≈ 0.573 µM); MIC90 (Enterococcus sp. [5]): 0.25 µg/mL (≈ 0.573 µM); half-life [6]: 1.3 h; MIC (Staphylococcus aureus [7]): ≤ 0.003 µg/mL; concentration at 5 min [8]: 46200 ng/mL; AUC at 6 h [9]: 36000 ng·h/mL; half-life [10]: 1.1 h; MIC (Escherichia coli): ≤ 0.003 µg/mL; MIC (Enterococcus faecalis): 0.025 µg/mL (≈ 0.0573 µM); Ratio (Rattus norvegicus): 1; AUC at 6 h [11]: 34800 ng·h/mL; MIC (Streptococcus mitis): ≤ 0.003 µg/mL; Kp at 6 h [12]: 4.1; MIC [13]: ≤ 0.003 µg/mL; Kp at 6 h [14]: 3.9; MIC (Streptococcus pyogenes): ≤ 0.003 µg/mL; MIC50 (Enterococcus sp. [15]): 0.25 µg/mL (≈ 0.573 µM); MIC90 (Enterococcus sp. [15]): 2 µg/mL (≈ 4.58 µM); concentration at 5 min [16]: 33700 ng/mL; MIC (Pseudomonas aeruginosa): 0.39 µg/mL (≈ 0.894 µM); concentration at 5 min [17]: 22000 ng/mL; MIC50 (Streptococcus pneumoniae [18]): ≤ 0.008 µg/mL; MIC90 (Streptococcus pneumoniae [18]): 0.015 µg/mL (≈ 0.0344 µM); MIC50 (Staphylococcus aureus [19]): 0.12 µg/mL (≈ 0.275 µM); MIC90 (Staphylococcus aureus [19]): 0.5 µg/mL (≈ 1.15 µM); MIC (Streptococcus pneumoniae [20]): ≤ 0.003 µg/mL; MIC (Klebsiella pneumoniae): 0.013 µg/mL (≈ 0.0298 µM); Toxicity [21]: Non-toxic; Kp at 6 h [22]: 3.7; Dead [23]: 0; concentration at 5 min [24]: 11100 ng/mL; half-life [25]: 0.9 h

Which Dead [26] does the source give for `Cc1c(N2CC[C@@H]([C@H](C)N)C2)c(F)c(N)c2c(=O)c(C(=O)O)cn([C@@H]3C[C@@H]3F)c12` here?
Its Dead is 2.

What about the Toxicity [27] of the same molecule?
Its Toxicity is “Toxic”.

What about the solubility [4] of the same molecule?
Its solubility is 95 µg/mL (≈ 234 µM).

And the MIC (Staphylococcus aureus [7])?
Its MIC is ≤ 0.003 µg/mL.

And the Dead [28]?
The Dead was 2.

What about the MIC (Escherichia coli) of the same molecule?
Its MIC is ≤ 0.003 µg/mL.

And the MIC (Enterococcus faecalis)?
The MIC was 0.025 µg/mL (≈ 0.0615 µM).

And the MIC (Streptococcus mitis)?
The MIC was ≤ 0.003 µg/mL.

And the MIC [13]?
The MIC was ≤ 0.003 µg/mL.

And the MIC (Streptococcus pyogenes)?
Its MIC is ≤ 0.003 µg/mL.

And the MIC (Pseudomonas aeruginosa)?
The MIC was 0.05 µg/mL (≈ 0.123 µM).

What about the MIC (Streptococcus pneumoniae [20]) of the same molecule?
Its MIC is ≤ 0.003 µg/mL.

What about the MIC (Klebsiella pneumoniae) of the same molecule?
Its MIC is 0.025 µg/mL (≈ 0.0615 µM).

What about the Dead [29] of the same molecule?
The Dead was 1.
